In ChEMBL document CHEMBL1126244, “HIV-1 protease inhibitors based on hydroxyethylene dipeptide isosteres: an investigation into the role of the P1' side chain on structure-activity” (J Med Chem, 1992):
In brackets after ≈: the same amount, converted by molar mass.

Columns and labels:
[1] = target: Human immunodeficiency virus type 1 protease (Human immunodeficiency virus 1, UniProt Q72874); experiment: Inhibition of HIV-1 protease
[2] = test system: Human immunodeficiency virus 1; experiment: Ex vivo antiviral activity in H9 T-lymphoid cells infected with HIV-1(IIIB).; assay type: functional; settings: read-out: MIC100
Outline: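 Human H9 T-lymphoid cells acutely infected with HIV-1 IIIB isolate, MOI 0.01; compound added in DMSO at time of infection, refreshed every 2–3 days when culture sampled and half the medium replaced. Spread read by indirect immunofluorescence (anti-HIV-1 human serum primary antibody) at 14 days; MIC100 = minimum concentration completely preventing spread of infection through the culture, in nM.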

Compound | IC50 [1] [nM] | MIC [2] [µM]
CC(C)(C)OC(=O)N[C@@H](Cc1ccccc1)[C@@H](O)C[C@@H](C/C=C/c1ccccc1)C(=O)N[C@H]1c2ccccc2C[C@H]1O | 0.23 | 0.4 (≈ 0.228 µg/mL)
Cc1ccc(C[C@H](C[C@H](O)[C@H](Cc2ccccc2)NC(=O)OC(C)(C)C)C(=O)N[C@H]2c3ccccc3C[C@H]2O)cc1 | 0.29 | 0.2 (≈ 0.112 µg/mL)
CC(C)C[C@H](NC(=O)[C@H](Cc1ccccc1)C[C@H](O)[C@H](Cc1ccccc1)NC(=O)OC(C)(C)C)C(=O)N[C@@H](Cc1ccccc1)C(N)=O | 0.42 | 3 (≈ 2.02 µg/mL)
CC(C)C[C@H](NC(=O)[C@H](CCCc1ccccc1)C[C@H](O)[C@H](Cc1ccccc1)NC(=O)OC(C)(C)C)C(=O)N[C@@H](Cc1ccccc1)C(N)=O | 0.36 | 
CC(C)(C)OC(=O)N[C@@H](Cc1ccccc1)[C@@H](O)C[C@@H](Cc1ccc(CCO)cc1)C(=O)N[C@H]1c2ccccc2C[C@H]1O | 0.16 | 0.05 (≈ 0.0294 µg/mL)
CC(C)C[C@H](NC(=O)[C@H](Cc1cccc2ccccc12)C[C@H](O)[C@H](Cc1ccccc1)NC(=O)OC(C)(C)C)C(=O)N[C@@H](Cc1ccccc1)C(N)=O | 1.2 | 
CSc1ccc(C[C@H](C[C@H](O)[C@H](Cc2ccccc2)NC(=O)OC(C)(C)C)C(=O)N[C@H]2c3ccccc3C[C@H]2O)cc1 | 0.22 | 
CC(C)(C)OC(=O)N[C@@H](Cc1ccccc1)[C@@H](O)C[C@@H](Cc1ccc(S(C)(=O)=O)cc1)C(=O)N[C@H]1c2ccccc2C[C@H]1O | 0.17 | 
CC(C)(C)OC(=O)N[C@@H](Cc1ccccc1)[C@@H](O)C[C@@H](C/C=C/c1ccc(O)cc1)C(=O)N[C@H]1c2ccccc2C[C@H]1O | 0.17 | 0.2 (≈ 0.117 µg/mL)
CC(C)(C)OC(=O)N[C@@H](Cc1ccccc1)[C@@H](O)C[C@@H](Cc1ccc(CN2CCOCC2)cc1)C(=O)N[C@H]1c2ccccc2C[C@H]1O | 1.15 | 0.1 (≈ 0.0644 µg/mL)
CC(C)(C)OC(=O)N[C@@H](Cc1ccccc1)[C@@H](O)C[C@@H](Cc1ccc([N+](=O)[O-])cc1)C(=O)N[C@H]1c2ccccc2C[C@H]1O | 0.27 | 
CC(C)(C)OC(=O)N[C@@H](Cc1ccccc1)[C@@H](O)C[C@@H](C/C=C/c1ccc(OCCN2CCOCC2)cc1)C(=O)N[C@H]1c2ccccc2C[C@H]1O |  | 0.05 (≈ 0.035 µg/mL)
CC(C)(C)OC(=O)N[C@@H](Cc1ccccc1)[C@@H](O)C[C@@H](Cc1ccccc1)C(=O)N[C@H]1c2ccccc2C[C@H]1O | 0.23 | 0.4 (≈ 0.218 µg/mL)
CC(C)(C)OC(=O)N[C@@H](Cc1ccccc1)[C@@H](O)C[C@@H](Cc1ccc(F)cc1)C(=O)N[C@H]1c2ccccc2C[C@H]1O | 0.44 | 
CC(C)(C)OC(=O)N[C@@H](Cc1ccccc1)[C@@H](O)C[C@@H](Cc1ccc(C(F)(F)F)cc1)C(=O)N[C@H]1c2ccccc2C[C@H]1O | 0.26 | 
CC(C)(C)OC(=O)N[C@@H](Cc1ccccc1)[C@@H](O)C[C@@H](Cc1ccc(N)cc1)C(=O)N[C@H]1c2ccccc2C[C@H]1O | 0.31 | 0.2 (≈ 0.112 µg/mL)
CC(C)(C)OC(=O)N[C@@H](Cc1ccccc1)[C@@H](O)C[C@@H](Cc1ccc(I)cc1)C(=O)N[C@H]1c2ccccc2C[C@H]1O | 0.72 | 
COCCOCOCCc1ccc(C[C@H](C[C@H](O)[C@H](Cc2ccccc2)NC(=O)OC(C)(C)C)C(=O)N[C@H]2c3ccccc3C[C@H]2O)cc1 | 0.13 | 0.1 (≈ 0.0677 µg/mL)
CC(C)(C)OC(=O)N[C@@H](Cc1ccccc1)[C@@H](O)C[C@@H](Cc1cccc(O)c1)C(=O)N[C@H]1c2ccccc2C[C@H]1O | 0.21 | 
COC(CCc1ccc(C[C@H](C[C@H](O)[C@H](Cc2ccccc2)NC(=O)OC(C)(C)C)C(=O)N[C@H]2c3ccccc3C[C@H]2O)cc1)OC | 0.08 | 

Compound | IC50 [1] [nM] | MIC [2] [µM]
C[C@H](C[C@H](O)[C@H](Cc1ccccc1)NC(=O)OC(C)(C)C)C(=O)N[C@H]1c2ccccc2C[C@H]1O | 62.7 | 
CC(C)(C)OC(=O)N[C@@H](Cc1ccccc1)[C@@H](O)C[C@@H](Cc1ccc(C(C)(C)C)cc1)C(=O)N[C@H]1c2ccccc2C[C@H]1O | 0.27 | 0.2 (≈ 0.12 µg/mL)
CC[C@H](C[C@H](O)[C@H](Cc1ccccc1)NC(=O)OC(C)(C)C)C(=O)N[C@H]1c2ccccc2C[C@H]1O | 34.7 | 
CC(C)(C)OC(=O)N[C@@H](Cc1ccccc1)[C@@H](O)C[C@@H](Cc1ccc(O)cc1)C(=O)N[C@H]1c2ccccc2C[C@H]1O |  | 0.05 (≈ 0.028 µg/mL)
CC(C)C[C@H](NC(=O)[C@H](Cc1ccc(-c2ccccc2)cc1)C[C@H](O)[C@H](Cc1ccccc1)NC(=O)OC(C)(C)C)C(=O)N[C@@H](Cc1ccccc1)C(N)=O | 0.43 | 
COCCN(CCCc1ccc(C[C@H](C[C@H](O)[C@H](Cc2ccccc2)NC(=O)OC(C)(C)C)C(=O)N[C@H]2c3ccccc3C[C@H]2O)cc1)CCOC | 0.59 | 0.2 (≈ 0.144 µg/mL)
CN(C)CCCc1ccc(C[C@H](C[C@H](O)[C@H](Cc2ccccc2)NC(=O)OC(C)(C)C)C(=O)N[C@H]2c3ccccc3C[C@H]2O)cc1 | 0.6 | 
CC(C)(C)OC(=O)N[C@@H](Cc1ccccc1)[C@@H](O)C[C@@H](Cc1ccc(CCC[N+](C)(C)C)cc1)C(=O)N[C@H]1c2ccccc2C[C@H]1O | 0.91 | 0.1
CC(C)(C)OC(=O)N[C@@H](Cc1ccccc1)[C@@H](O)C[C@@H](Cc1ccc(CCCO)cc1)C(=O)N[C@H]1c2ccccc2C[C@H]1O | 0.1 | 0.05 (≈ 0.0301 µg/mL)
CC(C)(C)OC(=O)N[C@@H](Cc1ccccc1)[C@@H](O)C[C@@H](Cc1ccc(CCCN2CCSCC2)cc1)C(=O)N[C@H]1c2ccccc2C[C@H]1O | 1 | 
CC(C)C[C@H](NC(=O)[C@H](C)C[C@H](O)[C@H](Cc1ccccc1)NC(=O)OC(C)(C)C)C(=O)N[C@@H](Cc1ccccc1)C(N)=O | 6 | 
CN(C)Cc1ccc(C[C@H](C[C@H](O)[C@H](Cc2ccccc2)NC(=O)OC(C)(C)C)C(=O)N[C@H]2c3ccccc3C[C@H]2O)cc1 | 1.4 | 
CC(C)(C)OC(=O)N[C@@H](Cc1ccccc1)[C@@H](O)C[C@@H](Cc1ccc(CO)cc1)C(=O)N[C@H]1c2ccccc2C[C@H]1O | 0.17 | 
C[S+]([O-])c1ccc(C[C@H](C[C@H](O)[C@H](Cc2ccccc2)NC(=O)OC(C)(C)C)C(=O)N[C@H]2c3ccccc3C[C@H]2O)cc1 (stereo partly specified) | 0.51 | 
CC(C)C[C@H](NC(=O)[C@H](C/C=C/c1ccccc1)C[C@H](O)[C@H](Cc1ccccc1)NC(=O)OC(C)(C)C)C(=O)N[C@@H](Cc1ccccc1)C(N)=O | 0.23 | 6 (≈ 4.19 µg/mL)
CC(C)(C)OC(=O)N[C@@H](Cc1ccccc1)[C@@H](O)C[C@@H](Cc1c(F)c(F)c(F)c(F)c1F)C(=O)N[C@H]1c2ccccc2C[C@H]1O | 0.6 | 
CC(C)(C)OC(=O)N[C@@H](Cc1ccccc1)[C@@H](O)C[C@@H](CCc1cnc2ccccc2n1)C(=O)N[C@H]1c2ccccc2C[C@H]1O | 0.17 | 
CCCCCCCCCCCCCCC[C@H](C[C@H](O)[C@H](Cc1ccccc1)NC(=O)OC(C)(C)C)C(=O)N[C@H]1c2ccccc2C[C@H]1O | > 3000 | 
CC(C)(C)OC(=O)N[C@@H](Cc1ccccc1)[C@@H](O)C[C@@H](Cc1ccc(CCCN2CCOCC2)cc1)C(=O)N[C@H]1c2ccccc2C[C@H]1O | 0.43 | 0.2 (≈ 0.134 µg/mL)
COCCOCOCCCc1ccc(C[C@H](C[C@H](O)[C@H](Cc2ccccc2)NC(=O)OC(C)(C)C)C(=O)N[C@H]2c3ccccc3C[C@H]2O)cc1 | 0.07 | 0.05 (≈ 0.0345 µg/mL)
